Assay outcomes from PubChem BioAssay.
Jurkat viability – cytotoxicity toward Jurkat cells | inhibition, % at 4 µM | AID 463 | Jurkat E6.1 viability, ATP luminescence, 48 h | 56,000 tested, 1.2% active;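 active = inhibition above the mean inhibition of all tested compounds plus 3 SD, cut at about 28% in these data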
Ecoli WT expand – blocks growth of wild type E. coli BW25113 | 98,000 tested, 0.15% active | OD600 absorbance | growth inhibition, % at 100 µM | AID 710;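 active = growth inhibition above about 50% at one test dose, limit read from the data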;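 note: growth measured after 20 h incubation at 37 °C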
H69AR growth 86K – blocks growth of human H69AR lung tumor cells | H69AR lung tumor viability, ATP luminescence, 72 h; active compounds read low | viability, % at 10 µM | 85,000 tested, 6% active | AID 598;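 active = viability at or below 40%; inactive = viability above 40%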;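 note: multidrug resistant small cell line overexpressing MRP-1 efflux transporter; 100% = mean luminescence of untreated control wells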
Ecoli tolC – blocks growth of E. coli BW25113 tolC mutant; AID 573; growth inhibition, % at 10 µM (by protocol); 65,000 tested, 2.2% active; OD615;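 active = growth inhibition at or above a cutoff equal to the mean over every tested compound plus 3 SD, cut at about 60% in these data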;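 note: growth measured after 20 h incubation at 37 °C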
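Assay system: tolC-deleted E. coli BW25113. Medium: kanamycin-containing LB broth (50 µg/mL). Dosing: 10 µM final, single dose. Timing: bacterial growth with compound for 20 h at 37 °C. Detection: A615 absorbance measurement. Read-out basis: growth inhibition in percent.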
HUVEC inhibit – inhibitors of human endothelial cell proliferation; HUVEC proliferation, CellTiter-Glo luminescence, 72 h; active compounds read low; viability, % at 10 µM (by protocol); 86,000 tested, 1.1% active; AID 648;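 active = viability at or below 30%; inactive = viability above 30%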;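 note: 100% = median luminescence of DMSO-only cell control wells on each plate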
Fibroblast inh – blocks proliferation of human lung fibroblasts; LL 47 human lung fibroblast viability, ATP luminescence; active compounds read low; viability, % at 10 µM; 85,000 tested, 1.1% active; AID 719;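 active = viability at or below 50% in the single dose screen; inactive = viability above 50%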;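 note: compound exposure lasted 72 h before the ATP readout; 100% = median luminescence of untreated cell-only wells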
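Benchmarks: Cell-only wells, no compound | Test system: LL 47 human lung fibroblasts, passage 12 or lower | Input: 1,150 cells/well | Measured by: CellTiter-Glo luminescence measuring cellular ATP | Medium: IMEM, 15% FBS supplement | Schedule: Overnight attachment after seeding, then 72 h compound exposure at 37 °C | Doses: Compound addition at 0.1% DMSO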
Numbers without * were called inactive; . = not tested or not shown. Hits are enriched below; roughly 6.4% of the tested compounds scored in any of these assays.

SMILES | Jurkat viability | Ecoli WT expand | H69AR growth 86K | Ecoli tolC | HUVEC inhibit | Fibroblast inh
CN1CCCN(C(=O)Cc2c(Cl)cccc2Cl)c2nc3ccccc3nc21 | 6 | -11 | 72 | 70* | 83 | 99
CC(=O)Nc1ccc2nc(-c3ccncc3)[nH]c2c1 | . | -3 | 96 | . | 105 | 99
O=C(OCCCN=C1NS(=O)(=O)c2ccccc21)c1ccccc1F | . | -2 | 86 | . | 92 | 99
Oc1c(Cl)cc(Cl)cc1C(C#Cc1ccccc1)N1CCOCC1 (stereo not drawn) | . | -8 | . | . | . | .
Cc1cc(C)n(-c2nc(NCC(C)O)c3c4c(sc3n2)CCCC4)n1 (stereo not drawn) | 8 | -3 | 107 | 94* | 84 | 86
C=C(C)COc1ccc(-c2n[nH]c(C)c2-c2ccc(OC)cc2)c(O)c1 | . | 25 | 14* | . | 11* | 33*
COc1cc(Br)cc2cc(C(=O)OC3CCN(C)CC3)c(=O)oc12 | . | . | 36* | . | 95 | 101
CCCSc1nc(SCC(=O)NCc2ccccc2)c2c3c(sc2n1)COC(C)(C)C3 | . | -1 | 51 | . | 52 | 64
O=C(c1cc2nc(-c3ccco3)cc(C(F)(F)F)n2n1)N1CCN(Cc2ccccc2)CC1 | . | -9 | 106 | . | 92 | 101
COc1ccc2c(c1)c(C(O)CN1CCC(Cc3ccccc3)CC1)c(C)n2C (stereo not drawn) | . | 12 | . | . | . | .
O=C(Nc1nnc(-c2cccs2)o1)c1cccc(Oc2ccccc2)c1 | 10 | 29 | 39* | 97* | 61 | 88
CCN1CCN(S(=O)(=O)c2cc(OCC(=O)NC3CCCCC3)c(C)cc2Cl)CC1 | 53* | 0 | 92 | 10 | 99 | 94
Cc1cc2nc(-c3ccc(SCC(=O)N4CCOCC4)nc3)[nH]c2cc1C | . | -6 | 28* | -5 | 45 | 91
Cc1ccc(-c2nc(S(=O)(=O)c3ccc(F)cc3)c(SCC(=O)NCC3CCCO3)o2)cc1 (stereo not drawn) | . | -8 | 86 | 1 | 106 | 94
COc1ccc2cc3cc(C(=O)Nc4ccc5c(c4)OCCO5)oc3nc2c1 | 8 | -11 | 40* | -20 | 26* | 91
Cc1cc(C)n(CCCNCC(O)c2ccccc2)n1 (stereo not drawn) | -4 | 6 | 90 | -7 | 93 | 93
N#Cc1c(NC(NC(=O)c2ccco2)C(=O)c2ccccc2)sc2c1CCCC2 (stereo not drawn) | 6 | -3 | 100 | 65* | 85 | 95
CCCCS(=O)(=O)/C=C\C1C2C=CC(C2)C1S(=O)(=O)CCCC (stereo not drawn) | 6 | -3 | 83 | -13 | 102 | 94
O=C(Nc1ccccc1)c1ccc(S(=O)(=O)N2CCCCC2)cc1 | 6 | -11 | . | 0 | . | .
Cc1ccccc1NC(=S)NNc1ncc(C(F)(F)F)cc1Cl | . | 15 | . | . | . | .
CN(C)CCOc1ncnc2c1oc1ccccc12 | . | 11 | 87 | . | 94 | 101
Nc1cccc2nc3ccccc3cc12 | . | 57* | 9.2* | . | 4.2* | 19*
CCCn1c(NC(=O)c2ccc(Br)cc2)nc2ccccc21 | . | -11 | 32* | . | 74 | 66
CCc1ccc2[nH]c(=O)c(CN(Cc3ccccc3OC)Cc3nnnn3Cc3ccco3)cc2c1 | 2 | -18 | 12* | 37 | 73 | 98
O=C1CSC(c2ccccn2)N1Cc1cn2ccccc2n1 (stereo not drawn) | 0 | 1 | 94 | -12 | 100 | 14*
SMILES | Jurkat viability | Ecoli WT expand | H69AR growth 86K | Ecoli tolC | HUVEC inhibit | Fibroblast inh
CCCCCCCn1ccc(=N)cc1 | . | 12 | 60 | . | 68 | 84
Cn1cnnc1SCC(=O)c1cc2ccccc2oc1=O | 3 | -7 | 76 | -10 | 88 | 89
O=C(c1cc2nc(-c3ccco3)cc(C(F)(F)F)n2n1)N1CCN(c2ccc(F)cc2)CC1 | 4 | -10 | 71 | 65* | 84 | 100
Cc1cc(C)nc(-n2nc(C)cc2NC(=O)CN2CCc3ccccc3C2)n1 | 3 | 11 | 6.4* | 42 | 82 | 83
Cc1ccc(-n2c(C)cc(C3N=C(N)Nc4nc5ccccc5n43)c2C)c(C)c1 (stereo not drawn) | -3 | -21 | 33* | 100* | 16* | 72
CCOc1ccccc1CN(Cc1ccco1)S(=O)(=O)c1ccc(-n2cnnn2)c(OC)c1 | 67* | -14 | . | 29 | . | .
